Laboratory results as given in ChEMBL document CHEMBL1141273, “Epicoccins A-D, epipolythiodioxopiperazines from a Cordyceps-colonizing isolate of Epicoccum nigrum” (2007).
Activity calls are given as the source filed them. No cut-off for these calls is given here.

Tests used:
[1] = test system: Staphylococcus aureus; test: Antimicrobial activity against Staphylococcus aureus ATCC 6538 at 100 ug/disk after 24 hrs; type: functional, organism-based
Outline: (§1)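 Bacteria grown on Mueller-Hinton agar. Paper disks (6 mm) bearing 100 µg compound placed on the agar. Plates incubated at 37 °C for 24 h and examined for a zone of inhibition.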

[2] = test system: Bacillus subtilis; test: Antimicrobial activity against Bacillus subtilis ATCC 6633 at 100 ug/disk after 24 hrs; conditions: for zone of inhibition at 100 µg/disc: ATCC 6633, 24 h, read-out: IZ
[3] = test system: Geotrichum candidum; test: Antifungal activity against Geotrichum candidum AS2.498 at 100 ug/disk after 24 hrs; type: functional, organism-based
[4] = test system: Candida albicans; test: Antifungal activity against Candida albicans ATCC 10231 at 100 ug/disk after 24 hrs; type: functional, organism-based
[5] = test system: Enterococcus faecalis; test: Antimicrobial activity against Enterococcus faecalis ATCC 19433 at 100 ug/disk after 24 hrs; type: functional, organism-based; outline: as §1
[6] = test system: Aspergillus fumigatus; test: Antifungal activity against Aspergillus fumigatus ATCC 10894 at 100 ug/disk after 24 hrs; type: functional, organism-based
[7] = test system: Micrococcus luteus; test: Antimicrobial activity against Sarcina lutea CMCC B28001 at 100 ug/disk after 24 hrs; type: functional, organism-based; outline: as §1
[8] = test system: Streptococcus mutans; test: Antimicrobial activity against Streptococcus mutans ATCC 25175 at 100 ug/disk after 24 hrs; type: functional, organism-based; outline: as §1

| Structure (SMILES) | Activity [1] | Activity [2] | Activity [3] | Activity [4] | Activity [5] | Activity [6] | Activity [7] | Activity [8] | zone of inhibition at 100 µg/disc [2] |
| --- | --- | --- | --- | --- | --- | --- | --- | --- | --- |
| O=C1C[C@@H]2SS[C@@]34C[C@@H]1[C@@H]([C@H]2O)N3C(=O)[C@@]12C[C@H]3C(=O)[C@H](S1)[C@H](O)[C@H](O)[C@H]3N2C4=O | inactive | inactive | inactive | inactive | inactive | inactive | inactive | inactive |  |
| O=C(O)c1cn(C2CC2)c2cc(N3CCNCC3)c(F)cc2c1=O [CIPROFLOXACIN] |  |  |  |  |  |  |  |  | 28 mm |
| O=C1C[C@H]2SS[C@@]34C[C@@H]1[C@@H]([C@H]2O)N3C(=O)[C@@]12C[C@H]3C(=O)C[C@@H](S1)[C@H](O)[C@H]3N2C4=O [EPICOCCIN A] | inactive |  | inactive | inactive | inactive | inactive | inactive | inactive | 12 mm |
| O=C1C[C@@H]2S[C@@]34C[C@@H]1[C@@H]([C@H]2O)N3C(=O)[C@@]12C[C@H]3C(=O)C[C@H](S1)[C@H](O)[C@H]3N2C4=O | inactive | inactive | inactive | inactive | inactive | inactive | inactive | inactive |  |
| O=C1C[C@@H]2SS[C@@]34C[C@@H]1[C@@H]([C@H]2O)N3C(=O)[C@@]12C[C@H]3C(=O)C[C@H](SS1)[C@H](O)[C@H]3N2C4=O | inactive | inactive | inactive | inactive | inactive | inactive | inactive | inactive |  |
